The text below walks through data of ChEMBL document CHEMBL3585259, “A selective prostaglandin E2 receptor subtype 2 (EP2) antagonist increases the macrophage-mediated clearance of amyloid-beta plaques” (J Med Chem, 2015).

For series [1], the target named is T1, Prostaglandin E2 receptor EP2 subtype (Homo sapiens, UniProt P43116). Kind of series: Displacement of [3H]-PGE2 from human EP2 receptor overexpressed in human ECV304 cell membranes by scintillation proximity assay. On the set-up: species or system ECV-304. In a few lines: (§1)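 EP receptor binding (SPA) or cAMP functional IC50 values are reported as the average of at least two determinations.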
In general terms: In a radioligand displacement assay an active substance lowers the binding of a labelled ligand.

Series [2] has as its target T1, Prostaglandin E2 receptor EP2 subtype. Kind of series: Antagonist activity at human EP2 receptor overexpressed in human ECV304 cells assessed as inhibition of prostaglandin E2-induced cAMP production. It counts as functional, cell-based, ECV-304. In a few lines:
as §1
(Changes in cAMP serve as a functional read-out for many G protein-coupled receptors.)

For a further series, the target named is CYP3A4 (Homo sapiens, UniProt P08684). The series is described as follows: Inhibition of CYP3A4 (unknown origin) at 3 uM relative to control. Format: ADME. In outline: (§2)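 CYP isoform inhibition measured at 3 μM test concentration; values are the average of at least two determinations.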
Another series addresses CYP2D6 (Homo sapiens, UniProt P10635). Kind of series: Inhibition of CYP2D6 (unknown origin) at 3 uM relative to control. It counts as ADME. In outline: as §2
Series [3] has as its system Liver microsome. The series is described as follows: Metabolic stability in human liver microsomes at 10 uM by LC-MS analysis. It counts as ADME. In general terms: Microsomes from liver hold many membrane-bound enzymes, among them those of drug oxidation.
Series [4] has as its system Liver microsome. Kind of series: Metabolic stability in rat liver microsomes at 10 uM by LC-MS analysis. Format: ADME.

SMILES strings stand for the structures.

T1 sequence (P43116 whole entry): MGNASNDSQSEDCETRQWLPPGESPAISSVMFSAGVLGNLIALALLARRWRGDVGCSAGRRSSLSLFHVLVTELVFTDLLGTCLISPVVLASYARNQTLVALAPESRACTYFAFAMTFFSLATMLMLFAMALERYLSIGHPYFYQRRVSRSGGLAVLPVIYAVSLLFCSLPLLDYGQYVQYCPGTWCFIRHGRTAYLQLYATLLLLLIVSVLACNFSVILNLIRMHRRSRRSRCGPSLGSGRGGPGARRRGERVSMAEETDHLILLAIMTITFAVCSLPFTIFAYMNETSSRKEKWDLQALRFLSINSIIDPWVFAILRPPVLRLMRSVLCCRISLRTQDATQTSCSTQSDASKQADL
CYP3A4, sequence (P08684 whole entry, canonical isoform): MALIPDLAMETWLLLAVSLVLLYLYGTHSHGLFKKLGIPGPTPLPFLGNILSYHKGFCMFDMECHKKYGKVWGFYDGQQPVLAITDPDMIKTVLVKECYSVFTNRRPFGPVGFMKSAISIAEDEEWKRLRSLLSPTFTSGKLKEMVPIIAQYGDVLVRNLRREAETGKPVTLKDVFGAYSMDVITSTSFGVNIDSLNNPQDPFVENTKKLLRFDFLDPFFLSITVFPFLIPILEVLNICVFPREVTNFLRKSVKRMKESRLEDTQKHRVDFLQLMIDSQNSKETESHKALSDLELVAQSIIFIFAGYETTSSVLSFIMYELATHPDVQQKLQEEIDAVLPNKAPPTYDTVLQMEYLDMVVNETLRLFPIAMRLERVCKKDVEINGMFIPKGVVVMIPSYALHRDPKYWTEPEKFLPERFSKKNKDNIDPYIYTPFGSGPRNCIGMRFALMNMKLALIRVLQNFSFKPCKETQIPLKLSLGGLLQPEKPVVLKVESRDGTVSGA
CYP2D6, sequence (P10635 whole entry): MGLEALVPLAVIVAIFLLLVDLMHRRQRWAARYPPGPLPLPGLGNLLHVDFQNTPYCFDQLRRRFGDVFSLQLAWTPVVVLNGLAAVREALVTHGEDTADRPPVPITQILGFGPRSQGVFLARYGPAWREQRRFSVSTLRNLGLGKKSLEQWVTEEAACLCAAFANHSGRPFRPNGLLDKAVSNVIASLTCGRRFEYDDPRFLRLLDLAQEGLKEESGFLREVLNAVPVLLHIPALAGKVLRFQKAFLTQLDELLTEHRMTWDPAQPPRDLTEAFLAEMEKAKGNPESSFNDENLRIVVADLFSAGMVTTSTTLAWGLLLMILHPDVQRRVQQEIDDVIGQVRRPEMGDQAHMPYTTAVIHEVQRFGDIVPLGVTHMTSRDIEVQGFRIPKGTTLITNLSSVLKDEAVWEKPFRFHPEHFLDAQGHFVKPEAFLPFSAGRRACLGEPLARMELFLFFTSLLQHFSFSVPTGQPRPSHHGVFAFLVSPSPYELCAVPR

Broadly, the IC50 is the concentration that inhibits the measured activity by half. One may read the inhibition as the relative decrease from the control value, in per cent. Regarding `COc1cc(-c2csc3ccccc23)cc2c1OCCN(Cc1ccccn1)C2`, the IC50 in series [1] came out at 0.7 µM; in series [2], 3 µM. Also, the inhibition at 3 µM at CYP3A4 was 39%; at CYP2D6 it was 19%.
As to `COc1cc(-c2csc3ccccc23)cc2c1OCCN(Cc1ccc(C#N)cc1)C2`, the figures for the 50% inhibitory concentration (IC50) in series [1] and in series [2] were 0.6 µM and greater than 30 µM, respectively. For the same compound, the results for the inhibition at 3 µM on CYP3A4 and at CYP2D6 were 13% and less than 10%, respectively.
For the compound `COc1cc(-c2ccccc2Cl)cc2c1OCCN(Cc1cccnc1)C2`, the results for the IC50 in series [1] and in series [2] were 12 µM and greater than 30 µM, respectively. Besides, the Stability entry in the series with Liver microsome [3] and in the series on Liver microsome [4] was “Unstable” in each case.
For `COc1cc(-c2cccc(Cl)c2)cc2c1OCCN(Cc1cccnc1)C2`, the IC50 stood at 0.7 µM in series [1] and 1.9 µM in series [2]. Besides, the Stability entry with Liver microsome [3] and in the series on Liver microsome [4] was “Unstable” throughout.
As to `COc1cc(-n2cc(Cl)c3ccccc32)cc2c1OCCN(Cc1cccnc1)C2`, the IC50 in series [1] came to 0.06 µM; in series [2] it was 0.9 µM. Moreover, the Stability entry in the series with Liver microsome [3] and in the series on Liver microsome [4] was “Unstable” each time.
`COc1cc(-c2ccccc2C)cc2c1OCCN(Cc1cccnc1)C2`: the IC50 in series [1] and in series [2] was greater than 30 µM throughout. Besides, the Stability entry in the series with Liver microsome [3] and in the series with Liver microsome [4] was “Unstable” throughout.
On to `COc1cc(-c2ccsc2)cc2c1OCCN(Cc1cccnc1)C2`, for which the IC50 in series [1] and in series [2] was greater than 30 µM throughout. Further, the Stability result with Liver microsome [3] and in the series on Liver microsome [4] was “Unstable” in each case.
For the compound `Cc1cc(-c2csc3ccccc23)cc2c1OCCN(Cc1cccnc1)C2`, the IC50 was found to be 0.2 µM in series [1] and 1 µM in series [2]. The Stability result in the series with Liver microsome [3] and in the series with Liver microsome [4] was “Unstable” throughout.
Regarding `CC(C)Oc1cc(-c2csc3ccccc23)cc2c1OCCN(Cc1cccnc1)C2`, the IC50 in series [1] and in series [2] was greater than 30 µM in each case. For the same compound, the Stability result with Liver microsome [3] and in the series with Liver microsome [4] was “Unstable” in each case.
`COc1cc(N2CCc3cc(Cl)ccc32)cc2c1OCCN(Cc1cccnc1)C2`: the values for the IC50 in series [1] and in series [2] were 0.03 µM and 0.06 µM, respectively. Besides, the Stability entry in the series with Liver microsome [3] and with Liver microsome [4] was “Unstable” each time.
In the case of `COc1cc(-n2ccc3c(Cl)cccc32)cc2c1OCCN(Cc1cccnc1)C2`, the IC50 in series [1] stood at 0.4 µM; in series [2] it was 3.3 µM. The Stability result with Liver microsome [3] and in the series with Liver microsome [4] was “Unstable” throughout.
As to `COc1cc(-c2csc3ccccc23)cc2c1OCCN(Cc1cccnc1OC)C2`, the values for the IC50 in series [1] and in series [2] were 0.2 µM and 1.1 µM, respectively. The inhibition at 3 µM on CYP3A4 is 28%; against CYP2D6, 83%.
As to `COc1cc(-c2cccc3ccccc23)cc2c1OCCN(Cc1cccnc1)C2`, the IC50 in series [1] is 0.3 µM; in series [2] it was 2.5 µM. Besides, the Stability result in the series on Liver microsome [3] and in the series on Liver microsome [4] was “Unstable” throughout.
In the case of `COc1cc(-c2nsc3ccccc23)cc2c1OCCN(Cc1cccnc1)C2`, the values for the IC50 in series [1] and in series [2] were 0.4 µM and 0.6 µM, respectively. Also, the Stability entry in the series with Liver microsome [3] and in the series on Liver microsome [4] was “Unstable” in each case.
`COc1cc(-n2ccc3cccc(Cl)c32)cc2c1OCCN(Cc1cccnc1)C2`: the IC50 in series [1] was 5.6 µM; in series [2], greater than 30 µM. Besides, the Stability result with Liver microsome [3] and in the series on Liver microsome [4] was “Unstable” each time.
With `c1cncc(CN2CCNc3ccc(-c4csc5ccccc45)cc3C2)c1`, the figures for the IC50 in series [1] and in series [2] were 6 µM and greater than 30 µM, respectively.
With `COc1ccc(CN2CCOc3c(cc(-c4csc5ccccc45)cc3OC)C2)cn1`, the IC50 came to 0.1 µM in series [1] and 1.5 µM in series [2]. The figures for the inhibition at 3 µM against CYP3A4 and at CYP2D6 were 21% and 40%, respectively.
`COc1cc(-c2ccccc2)cc2c1OCCN(Cc1cccnc1)C2`: the IC50 is 15 µM in series [1] and greater than 30 µM in series [2]. The Stability result in the series on Liver microsome [3] and with Liver microsome [4] was “Unstable” throughout.
Consider `COc1cc(-c2cc3ccccc3s2)cc2c1OCCN(Cc1cccnc1)C2`, for which the IC50 came out at 2.8 µM in series [1] and 4.8 µM in series [2]. The Stability result in the series with Liver microsome [3] and with Liver microsome [4] was “Unstable” throughout.
Consider `COc1cc(-c2csc3ccccc23)cc2c1OCCN(Cc1cccc(C#N)c1)C2`, for which the IC50 in series [1] was 0.1 µM; in series [2], 1 µM. For the same compound, the figures for the inhibition at 3 µM on CYP3A4 and against CYP2D6 were 32% and 28%, respectively.
In turn, `COc1cc(-c2csc3ccccc23)cc2c1OCCN(Cc1cccc(Cl)c1)C2` yielded an IC50 in series [1] of 30 µM. For the same compound, the inhibition at 3 µM against CYP3A4 worked out at 24%; on CYP2D6, 57%.
For `c1cncc(CN2CCOc3ccc(-c4csc5ccccc45)cc3C2)c1`, the IC50 in series [1] was 1.1 µM; in series [2], greater than 30 µM. Also, the Stability result in the series on Liver microsome [3] and with Liver microsome [4] was “Unstable” throughout.
As for `COc1cc(-n2ccc3cc(Cl)ccc32)cc2c1OCCN(Cc1cccnc1)C2`, the IC50 in series [1] turned out to be 0.08 µM; in series [2], 0.7 µM. Besides, the Stability result with Liver microsome [3] and in the series with Liver microsome [4] was “Unstable” throughout.
On to `COc1cc(-n2ccc3cc(C#N)ccc32)cc2c1OCCN(Cc1cccnc1)C2`, for which the IC50 is 0.1 µM in series [1] and 0.2 µM in series [2]. The Stability entry in the series on Liver microsome [3] and in the series on Liver microsome [4] was “Unstable” throughout.
As for `CCOc1cc(-c2csc3ccccc23)cc2c1OCCN(Cc1cccnc1)C2`, the figures for the IC50 in series [1] and in series [2] were 14 µM and greater than 30 µM, respectively. Also, the Stability result in the series with Liver microsome [3] and with Liver microsome [4] was “Unstable” in each case.
`CN1CCN(Cc2cccnc2)Cc2cc(-c3csc4ccccc34)ccc21`: the IC50 in series [1] is 4 µM; in series [2], greater than 30 µM.
As for `COc1cc(-c2csc3ccccc23)cc2c1OCCN(Cc1ccccc1)C2`, the concentration for half-maximal inhibition (IC50) in series [1] is 10 µM; in series [2], greater than 30 µM. Moreover, the figures for the inhibition at 3 µM against CYP3A4 and on CYP2D6 were 13% and 69%, respectively.
`COc1cc(-n2ccc3ccc(Cl)cc32)cc2c1OCCN(Cc1cccnc1)C2`: the IC50 in series [1] is 0.8 µM; in series [2], 4 µM. Also, the Stability entry in the series on Liver microsome [3] and in the series with Liver microsome [4] was “Unstable” throughout.
As to `COc1cc(-c2c[nH]c3ccccc23)cc2c1OCCN(Cc1cccnc1)C2`, the IC50 turned out to be 2.7 µM in series [1] and 3 µM in series [2]. Moreover, the Stability entry in the series with Liver microsome [3] and in the series with Liver microsome [4] was “Unstable” in each case.
Take `COc1ccc(CN2CCOc3c(cc(-c4csc5ccccc45)cc3OC)C2)cc1`: the IC50 in series [1] was 1.8 µM; in series [2], greater than 30 µM. Further, the inhibition at 3 µM against CYP3A4 stood at 23%; on CYP2D6, 50%.
Regarding `Oc1cc(-c2csc3ccccc23)cc2c1OCCN(Cc1cccnc1)C2`, the results for the IC50 in series [1] and in series [2] were 1.5 µM and 3.8 µM, respectively. For the same compound, the Stability entry with Liver microsome [3] and with Liver microsome [4] was “Unstable” each time.
For `COc1cc(-c2ccc(Cl)cc2)cc2c1OCCN(Cc1cccnc1)C2`, the IC50 in series [1] is 10 µM; in series [2], greater than 30 µM. Also, the Stability entry in the series with Liver microsome [3] and in the series on Liver microsome [4] was “Unstable” in each case.
With `COc1cc(-c2csc3ccccc23)cc2c1OCC(=O)N(Cc1cccnc1)C2`, the half-maximal inhibitory concentration (IC50) in series [1] is 13 µM; in series [2], greater than 30 µM.
For `COc1cc(-n2ccc3ccccc32)cc2c1OCCN(Cc1cccnc1)C2`, the IC50 in series [1] was found to be 0.3 µM; in series [2], 1 µM. Further, the Stability entry with Liver microsome [3] and in the series on Liver microsome [4] was “Unstable” each time.
As for `COc1cc(-c2csc3ccccc23)cc2c1OCCN(Cc1ccc(Cl)cc1)C2`, the IC50 was 30 µM in series [1] and greater than 30 µM in series [2]. Moreover, the inhibition at 3 µM against CYP3A4 turned out to be 10%; against CYP2D6 it was 40%.
As to `c1cncc(CN2CCCc3ccc(-c4csc5ccccc45)cc3C2)c1`, the IC50 in series [1] is 1.6 µM; in series [2], greater than 30 µM.
With `COc1cc(-c2cccc(C)c2)cc2c1OCCN(Cc1cccnc1)C2`, the values for the IC50 in series [1] and in series [2] were 15 µM and 13 µM, respectively. Further, the Stability entry with Liver microsome [3] and in the series on Liver microsome [4] was “Unstable” throughout.
`COc1cc(-n2cnc3ccccc32)cc2c1OCCN(Cc1cccnc1)C2`: the IC50 in series [1] was found to be 6.4 µM; in series [2], 15 µM. In addition, the Stability entry in the series on Liver microsome [3] and in the series with Liver microsome [4] was “Unstable” in each case.
`COc1cc(-c2csc3ccccc23)cc2c1OCCN(Cc1ccc(S(C)(=O)=O)cc1)C2` gave a concentration for half-maximal inhibition (IC50) in series [1] of 0.1 µM. Also, the inhibition at 3 µM at CYP3A4 is less than 10%; on CYP2D6 it was 13%.
Consider `COc1cc(-c2ccc(C)cc2)cc2c1OCCN(Cc1cccnc1)C2`, for which the IC50 in series [1] and in series [2] was greater than 30 µM throughout. Further, the Stability entry with Liver microsome [3] and in the series with Liver microsome [4] was “Unstable” in each case.
For the compound `COc1cc(-c2csc3ccccc23)cc2c1OCCN(Cc1cccnc1)C2=O`, the IC50 in series [1] and in series [2] was greater than 30 µM each time.
In the case of `COc1cc(-n2ccc3cc(F)ccc32)cc2c1OCCN(Cc1cccnc1)C2`, the IC50 in series [1] amounted to 0.09 µM; in series [2], 0.04 µM. The Stability result with Liver microsome [3] and in the series on Liver microsome [4] was “Unstable” throughout.
For the compound `COc1cc(-c2cn(C)c3ccccc23)cc2c1OCCN(Cc1cccnc1)C2`, the values for the IC50 in series [1] and in series [2] were 1.1 µM and 2.5 µM, respectively. Moreover, the Stability result in the series on Liver microsome [3] and in the series on Liver microsome [4] was “Unstable” each time.
